{"source": "ChEMBL document CHEMBL4689842", "about": "“EUbOPEN Chemogenomics Library wave 1” (2021)", "tested_on": "Fibroblast", "assay": "Multiplex assay against human fibroblast", "format": "toxicity, cell-based", "outline": "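Phenotypes for tubulin, mitochondrial mass and membrane permeability are expressed as per cents of healthy-nucleus cells. Cells were stained live at seeding with Hoechst33342, BioTracker Green Microtubule Cytoskeleton Dye, MitoTracker Red and Annexin V Alexa Fluor 680, then imaged after compound addition on a CQ1 microscope at 37°C and 5% CO2. Machine-learning gating in CellPathfinder separated Hoechst high-intensity objects from normal cells, divided normal cells by nuclear state (healthy, pyknosed, fragmented) and divided pyknosed cells into mitotic or apoptotic.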", "key": {"[1]": {"conditions": "12 h, 1 µM, compound concentration 1 uM, replicate 1"}, "[2]": {"conditions": "12 h, 1 µM, compound concentration 1 uM, replicate 2"}, "[3]": {"conditions": "12 h, 10 µM, compound concentration 10 uM, replicate 1"}, "[4]": {"conditions": "12 h, 10 µM, compound concentration 10 uM, replicate 2"}, "[5]": {"conditions": "24 h, 1 µM, compound concentration 1 uM, replicate 1"}, "[6]": {"conditions": "24 h, 1 µM, compound concentration 1 uM, replicate 2"}, "[7]": {"conditions": "24 h, 10 µM, compound concentration 10 uM, replicate 1"}, "[8]": {"conditions": "24 h, 10 µM, compound concentration 10 uM, replicate 2"}}, "data": [{"smiles": "CCOc1ccn(-c2ccc(F)cc2)c(=O)c1C(=O)Nc1ccc(Oc2ccnc(N)c2Cl)c(F)c1", "note": "[BMS-777607]", "values": [{"measurement": "Population Apoptotic (%)", "setting": "[1]", "value": 77, "unit": "%"}, {"measurement": "Population Fragmented Nuclei (%)", "setting": "[1]", "value": 30, "unit": "%"}, {"measurement": "Population Healthy Nuclei (%)", "setting": "[1]", "value": 58, "unit": "%"}, {"measurement": "Population Hoechst High Intensity Objects (%)", "setting": "[1]", "value": 13, "unit": "%"}, {"measurement": "Population Membrane Permeable-Phenotype (%)", "setting": "[1]", "value": 10, "unit": "%"}, {"measurement": "Population Mitochondria Different-Phenotype (%)", "setting": "[1]", "value": 4, "unit": "%"}, {"measurement": "Population Mitotic Cells (%)", "setting": "[1]", "value": 22, "unit": "%"}, {"measurement": "Population Normal (%)", "setting": "[1]", "value": 86, "unit": "%"}, {"measurement": "Population Pyknosed Nuclei (%)", "setting": "[1]", "value": 10, "unit": "%"}, {"measurement": "Population Tubulin-Different-Phenotype (%)", "setting": "[1]", "value": 22, "unit": "%"}, {"measurement": "Total Cell Count", "setting": "[1]", "value": 251}, {"measurement": "Population Apoptotic (%)", "setting": "[2]", "value": 100, "unit": "%"}, {"measurement": "Population Fragmented Nuclei (%)", "setting": "[2]", "value": 56, "unit": "%"}, {"measurement": "Population Healthy Nuclei (%)", "setting": "[2]", "value": 39, "unit": "%"}, {"measurement": "Population Hoechst High Intensity Objects (%)", "setting": "[2]", "value": 29, "unit": "%"}, {"measurement": "Population Membrane Permeable-Phenotype (%)", "setting": "[2]", "value": 17, "unit": "%"}, {"measurement": "Population Mitochondria Different-Phenotype (%)", "setting": "[2]", "value": 17, "unit": "%"}, {"measurement": "Population Mitotic Cells (%)", "setting": "[2]", "value": 0, "unit": "%"}, {"measurement": "Population Normal (%)", "setting": "[2]", "value": 70, "unit": "%"}, {"measurement": "Population Pyknosed Nuclei (%)", "setting": "[2]", "value": 3, "unit": "%"}, {"measurement": "Population Tubulin-Different-Phenotype (%)", "setting": "[2]", "value": 47, "unit": "%"}, {"measurement": "Total Cell Count", "setting": "[2]", "value": 82}, {"measurement": "Population Apoptotic (%)", "setting": "[3]", "value": 86, "unit": "%"}, {"measurement": "Population Fragmented Nuclei (%)", "setting": "[3]", "value": 27, "unit": "%"}, {"measurement": "Population Healthy Nuclei (%)", "setting": "[3]", "value": 60, "unit": "%"}, {"measurement": "Population Hoechst High Intensity Objects (%)", "setting": "[3]", "value": 15, "unit": "%"}, {"measurement": "Population Membrane Permeable-Phenotype (%)", "setting": "[3]", "value": 1, "unit": "%"}, {"measurement": "Population Mitotic Cells (%)", "setting": "[3]", "value": 13, "unit": "%"}, {"measurement": "Population Normal (%)", "setting": "[3]", "value": 84, "unit": "%"}, {"measurement": "Population Pyknosed Nuclei (%)", "setting": "[3]", "value": 12, "unit": "%"}, {"measurement": "Total Cell Count", "setting": "[3]", "value": 212}, {"measurement": "Population Apoptotic (%)", "setting": "[4]", "value": 80, "unit": "%"}, {"measurement": "Population Fragmented Nuclei (%)", "setting": "[4]", "value": 54, "unit": "%"}, {"measurement": "Population Healthy Nuclei (%)", "setting": "[4]", "value": 36, "unit": "%"}, {"measurement": "Population Hoechst High Intensity Objects (%)", "setting": "[4]", "value": 38, "unit": "%"}, {"measurement": "Population Membrane Permeable-Phenotype (%)", "setting": "[4]", "value": 4, "unit": "%"}, {"measurement": "Population Mitochondria Different-Phenotype (%)", "setting": "[4]", "value": 4, "unit": "%"}, {"measurement": "Population Mitotic Cells (%)", "setting": "[4]", "value": 20, "unit": "%"}, {"measurement": "Population Normal (%)", "setting": "[4]", "value": 61, "unit": "%"}, {"measurement": "Population Pyknosed Nuclei (%)", "setting": "[4]", "value": 8, "unit": "%"}, {"measurement": "Population Tubulin-Different-Phenotype (%)", "setting": "[4]", "value": 0, "unit": "%"}, {"measurement": "Total Cell Count", "setting": "[4]", "value": 92}, {"measurement": "Population Apoptotic (%)", "setting": "[5]", "value": 85, "unit": "%"}, {"measurement": "Population Fragmented Nuclei (%)", "setting": "[5]", "value": 27, "unit": "%"}, {"measurement": "Population Healthy Nuclei (%)", "setting": "[5]", "value": 62, "unit": "%"}, {"measurement": "Population Hoechst High Intensity Objects (%)", "setting": "[5]", "value": 11, "unit": "%"}, {"measurement": "Population Membrane Permeable-Phenotype (%)", "setting": "[5]", "value": 8, "unit": "%"}, {"measurement": "Population Mitochondria Different-Phenotype (%)", "setting": "[5]", "value": 8, "unit": "%"}, {"measurement": "Population Mitotic Cells (%)", "setting": "[5]", "value": 14, "unit": "%"}, {"measurement": "Population Normal (%)", "setting": "[5]", "value": 88, "unit": "%"}, {"measurement": "Population Pyknosed Nuclei (%)", "setting": "[5]", "value": 10, "unit": "%"}, {"measurement": "Population Tubulin-Different-Phenotype (%)", "setting": "[5]", "value": 19, "unit": "%"}, {"measurement": "Total Cell Count", "setting": "[5]", "value": 226}, {"measurement": "Population Apoptotic (%)", "setting": "[6]", "value": 50, "unit": "%"}, {"measurement": "Population Fragmented Nuclei (%)", "setting": "[6]", "value": 63, "unit": "%"}, {"measurement": "Population Healthy Nuclei (%)", "setting": "[6]", "value": 32, "unit": "%"}, {"measurement": "Population Hoechst High Intensity Objects (%)", "setting": "[6]", "value": 31, "unit": "%"}, {"measurement": "Population Membrane Permeable-Phenotype (%)", "setting": "[6]", "value": 10, "unit": "%"}, {"measurement": "Population Mitochondria Different-Phenotype (%)", "setting": "[6]", "value": 21, "unit": "%"}, {"measurement": "Population Mitotic Cells (%)", "setting": "[6]", "value": 50, "unit": "%"}, {"measurement": "Population Normal (%)", "setting": "[6]", "value": 68, "unit": "%"}, {"measurement": "Population Pyknosed Nuclei (%)", "setting": "[6]", "value": 3, "unit": "%"}, {"measurement": "Population Tubulin-Different-Phenotype (%)", "setting": "[6]", "value": 31, "unit": "%"}, {"measurement": "Total Cell Count", "setting": "[6]", "value": 85}, {"measurement": "Population Apoptotic (%)", "setting": "[7]", "value": 80, "unit": "%"}, {"measurement": "Population Fragmented Nuclei (%)", "setting": "[7]", "value": 26, "unit": "%"}, {"measurement": "Population Healthy Nuclei (%)", "setting": "[7]", "value": 62, "unit": "%"}, {"measurement": "Population Hoechst High Intensity Objects (%)", "setting": "[7]", "value": 9, "unit": "%"}, {"measurement": "Population Membrane Permeable-Phenotype (%)", "setting": "[7]", "value": 0, "unit": "%"}, {"measurement": "Population Mitochondria Different-Phenotype (%)", "setting": "[7]", "value": 4, "unit": "%"}, {"measurement": "Population Mitotic Cells (%)", "setting": "[7]", "value": 19, "unit": "%"}, {"measurement": "Population Normal (%)", "setting": "[7]", "value": 90, "unit": "%"}, {"measurement": "Total Cell Count", "setting": "[7]", "value": 214}, {"measurement": "Population Apoptotic (%)", "setting": "[8]", "value": 50, "unit": "%"}, {"measurement": "Population Fragmented Nuclei (%)", "setting": "[8]", "value": 54, "unit": "%"}, {"measurement": "Population Healthy Nuclei (%)", "setting": "[8]", "value": 35, "unit": "%"}, {"measurement": "Population Hoechst High Intensity Objects (%)", "setting": "[8]", "value": 35, "unit": "%"}, {"measurement": "Population Membrane Permeable-Phenotype (%)", "setting": "[8]", "value": 5, "unit": "%"}, {"measurement": "Population Mitochondria Different-Phenotype (%)", "setting": "[8]", "value": 10, "unit": "%"}, {"measurement": "Population Mitotic Cells (%)", "setting": "[8]", "value": 50, "unit": "%"}, {"measurement": "Population Normal (%)", "setting": "[8]", "value": 64, "unit": "%"}, {"measurement": "Population Pyknosed Nuclei (%)", "setting": "[8]", "value": 10, "unit": "%"}, {"measurement": "Population Tubulin-Different-Phenotype (%)", "setting": "[8]", "value": 0, "unit": "%"}, {"measurement": "Total Cell Count", "setting": "[8]", "value": 88}]}]}
